Source: PubChem BioAssay
PMI act satM6P = activators of human phosphomannose isomerase at near-saturating mannose 6-phosphate. 190,000 tested, 0.34% active. coupled PMI enzyme assay, resazurin fluorescence, 20 min; active compounds read high; 1 = untreated enzyme, 0 = substrate-free blank. activation factor at 20 µM. P34949;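 active = activation factor of 2 or more at 20 µM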
Target sequence (P34949 whole entry, looked up): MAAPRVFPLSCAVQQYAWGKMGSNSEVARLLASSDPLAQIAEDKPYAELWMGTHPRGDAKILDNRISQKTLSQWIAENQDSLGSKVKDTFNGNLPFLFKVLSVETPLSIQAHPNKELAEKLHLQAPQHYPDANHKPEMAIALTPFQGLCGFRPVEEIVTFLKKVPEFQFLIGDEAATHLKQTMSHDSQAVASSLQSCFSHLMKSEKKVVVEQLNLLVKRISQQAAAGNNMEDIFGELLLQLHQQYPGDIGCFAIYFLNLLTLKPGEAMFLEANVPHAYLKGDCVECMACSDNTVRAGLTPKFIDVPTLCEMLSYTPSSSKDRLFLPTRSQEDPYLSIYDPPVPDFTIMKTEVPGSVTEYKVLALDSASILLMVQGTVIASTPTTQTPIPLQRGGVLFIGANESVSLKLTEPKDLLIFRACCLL
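Test system: human phosphomannose isomerase with PGI, G6PDH, diaphorase coupling enzymes / Doses: 20 µM compound, 1% DMSO / Times: enzyme reaction with compound 20 min at room temperature / Measured by: Diaphorase-driven resazurin-to-resorufin fluorescence, excitation 544, emission 590 nm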
PMI act = increases human mannose-6-phosphate isomerase activity; activation factor at 20 µM; purified human PMI, coupled resazurin fluorescence, 20 min; active compounds read high; 1 = vehicle control, 0 substrate-free wells; AID 1214; 190,000 tested, 0.005% active;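 active = activation factor of 2 or more at 20 µM, relative to plate controls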
bCat KO growth = beta-catenin-lacking colon tumor cell growth suppression. HCT116 beta-catenin knockout viability, CellTiter-Glo, 60 h; active compounds read low. AID 818. 140,000 tested, 1.5% active. viability, % at 10 µM;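 active = viability at or under a set limit, the compound median less 4 SD, cut at about 6% in these data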
Lmaj promast = inhibitors of Leishmania major promastigote growth; inhibition, % at 10 µM; Leishmania major promastigotes, resazurin fluorescence viability; 200,000 tested, 9% active; in the data active = inhibition above about 50%;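 note: promastigotes grown with compound for 44 hours at 28 °C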
HCT116 PTEN-null = growth suppressors of cells with PTEN tumor suppressor deletion; HCT116 PTEN-null viability, CellTiter-Glo, 60 h; active compounds read low; viability, % at 10 µM; 140,000 tested, 1.2% active; AID 827;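 active = viability at or below a set limit, 4 SD under the median of all tested compounds, cut at about 3.7% in these data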;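 note: PTEN knockout HCT116 line with beta catenin targeted HCT116 as companion control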
Large screens that a line does not name were inactive. An excerpt weighted towards active compounds, which were near 9.6% of everything screened.

Cc1ccc(C(c2nnnn2Cc2cccs2)N2CCN(C(=O)c3ccco3)CC2)cc1 (stereo not given)	Lmaj promast 58.2
CCCc1cc(NCCCCO)n2c(nc3ccccc32)c1C#N	none
CCOC(=O)C1(Cc2ccccc2)CCN(CC2CC=CCC2)CC1 (stereo not given)	Lmaj promast 80 (no result: bCat KO growth, HCT116 PTEN-null)
O=[N+]([O-])c1ccc(NCCCNS(=O)(=O)c2ccc(Cl)cc2)c(Cl)c1	Lmaj promast 94.5
CCOc1ccc(NC(=O)CN(C)CC(=O)Nc2cc(Cl)ccc2C#N)cc1OCC	Lmaj promast 86.1
O=C(c1ccc(Cl)cc1)C(Cn1cncn1)C(Sc1ccccc1)c1ccccc1 (stereo not given)	bCat KO growth 5.6, Lmaj promast 91.8
COc1ccc2c(Cl)c(C(=O)N/N=C/c3c(C)[nH]c4ccccc34)sc2c1	Lmaj promast 100
CSc1cccc(NS(=O)(=O)c2ccccc2)c1	none
CC(Sc1nnc(-c2ccc(Cl)cc2Cl)n1Cc1ccccc1)C(=O)Nc1nccs1 (stereo not given)	Lmaj promast 65
CCOc1ccc(NC(=S)N(CCc2c(C)[nH]c3ccc(C)cc23)Cc2ccco2)cc1	Lmaj promast 72.7
COCCCNCCOCCOc1c(OC)cccc1OC	Lmaj promast 83.0
O=[N+]([O-])c1cc(S(=O)(=O)N2CCCCC2)ccc1NCCCN1CCOCC1	Lmaj promast 75.4 (no result: bCat KO growth, HCT116 PTEN-null)
O=C(CCn1c(=S)[nH]c2ccccc2c1=O)NCCc1ccc(Cl)cc1	none (no result: bCat KO growth, HCT116 PTEN-null)
C/C(=N\NC(=O)c1c[nH]c2ccccc12)c1ccc2c(c1)OCO2	none (no result: bCat KO growth, HCT116 PTEN-null)
CN(C)CCNc1ncnc2c1cnn2-c1ccc(Cl)cc1	Lmaj promast 98
O=C(CSc1nnc(-c2ccccc2O)o1)Oc1ccc(OCc2ccccc2)cc1	none
O=C(NCc1ccccn1)C1CCN(C(=O)c2cc3sccc3n2Cc2ccc(F)cc2)CC1	none (no result: bCat KO growth, HCT116 PTEN-null)
COc1ccc(OCCCC(=O)Nc2nc(-c3ccccn3)cs2)cc1	Lmaj promast 100.5 (no result: bCat KO growth, HCT116 PTEN-null)
O=C(COC(=O)C1CCN(S(=O)(=O)c2ccc3c(c2)OCCO3)CC1)Nc1cc(C(F)(F)F)ccc1Cl	none
O=S(=O)(Nc1cccc(-c2cn3cccnc3n2)c1)c1ccc(-c2ccccc2)cc1	none
O=C1C(NS(=O)(=O)c2ccc(Cl)cc2)=C(N2CCCCC2)C(=O)c2ccccc21	Lmaj promast 89
S=C(NN=C(C1CC1)C1CC1)Nc1ccccc1	Lmaj promast 67
COc1ccc(OC)c(/C=N/NC(=O)c2ccc(N(C)S(=O)(=O)c3ccccc3)cc2)c1	Lmaj promast 99.3 (no result: bCat KO growth, HCT116 PTEN-null)
COc1ccc(-c2nn(-c3ccccc3)cc2N)cc1	none (no result: bCat KO growth, HCT116 PTEN-null)
Clc1ccc(CSC2=NCCCN2)cc1Cl	Lmaj promast 91
c1ccc(CCNc2ncnc3ccccc23)cc1	none (no result: bCat KO growth, HCT116 PTEN-null)
Cc1ccc(Cl)cc1N1CCN(C(c2cccnc2)c2nnnn2C2CCCCC2)CC1 (stereo not given)	Lmaj promast 99
Cc1cccc(-n2c(CNC(=O)c3ccc(S(=O)(=O)N(C)C)cc3)nnc2SCC(=O)Nc2ccc(F)cc2)c1	none
Cc1cc(C)cc(NC(=S)N(CCCN2CCN(C)CC2)Cc2cccs2)c1	none (no result: bCat KO growth, HCT116 PTEN-null)
COc1ccc2nc(NC(=O)c3cccnc3SC)sc2c1	Lmaj promast 81
COc1ccc(NC(=S)N(CCc2ccc(OC)c(OC)c2)Cc2ccccn2)cc1	none (no result: bCat KO growth, HCT116 PTEN-null)
COc1cc([C@H]2[C@@H]3CCCC[C@]3(O)CCN2CC(=O)Nc2ccc(C)cc2C)ccc1O	Lmaj promast 65
CCOC(=O)C1(CCCc2ccccc2)CCN(Cc2cnn(C)c2)CC1	Lmaj promast 77 (no result: bCat KO growth, HCT116 PTEN-null)
Cc1cccc(N2CCN(Cc3cnc(Cl)s3)CC2C)c1 (stereo not given)	Lmaj promast 78 (no result: bCat KO growth, HCT116 PTEN-null)
O=C(NNc1ccc([N+](=O)[O-])cc1)c1ccccc1F	PMI act satM6P 2.3 (no result: bCat KO growth, HCT116 PTEN-null)
Cc1ccc(-c2ccc(=O)n(CC(=O)N3CCN(c4cc(Cl)ccc4C)CC3)n2)cc1	none
CNCC(C)COc1ccccc1OCc1ccccc1 (stereo not given)	Lmaj promast 98.8
O=S(=O)(NCCSc1ccc(Cl)cc1)c1ccc(F)cc1	none
O=C(c1ccc(Oc2ccc(C(F)(F)F)cc2[N+](=O)[O-])cc1)N1CCOCC1	Lmaj promast 55.3
Cc1cc(N2CCOCC2)ccc1/C=C\[N+](=O)[O-]	bCat KO growth 4.4, Lmaj promast 69.6
CCc1ccc2c(c1)C1(C(=O)N2)N2CCCC2C(C(=O)c2ccc3ccccc3c2)C12C(=O)Nc1ccccc12 (stereo not given)	bCat KO growth 1.3, Lmaj promast 79, HCT116 PTEN-null 1.1
Cc1ccc(S(=O)(=O)N2CCOCC2)cc1NC(=O)COC(=O)c1cc(=O)c2ccccc2o1	none
COc1cc(Cl)c(C)cc1NC(C)C(=O)Nc1cc(C(F)(F)F)ccc1N1CCOCC1 (stereo not given)	none
Cc1c(/C=N/NC(=O)CNc2ccccc2)c2ccccn2c1C(=O)c1ccccc1	none
COc1ccc2c(c1)-c1nc(/N=C/c3c(O)ccc4ccccc34)sc1CC2	Lmaj promast 81
CC(=O)c1ccc(N2CCN(C(=O)c3ccc(Cn4c(=S)[nH]c5ccc(N6CCOCC6)cc5c4=O)cc3)CC2)cc1	Lmaj promast 98 (no result: bCat KO growth, HCT116 PTEN-null)
C[N+]1(CCOc2ccc([N+](=O)[O-])cc2)CCOCC1	none
O=C(/C=C/Nc1ccc([N+](=O)[O-])cc1Br)c1cccc2ccccc12	Lmaj promast 75
CCn1cc(C(=O)N2CCN(c3cccc(Cl)c3)CC2)c2cc(OC)c(OC)cc2c1=O	Lmaj promast 91.8
c1ccc(CCNc2ccnc3cc4ccccc4cc23)cc1	Lmaj promast 100 (no result: bCat KO growth, HCT116 PTEN-null)
O=C(Nc1nc(-c2ccncc2)cs1)c1ccco1	none
Cc1ccc(-n2c(=O)[nH]c3ncccc3c2=O)cc1	none (no result: bCat KO growth, HCT116 PTEN-null)
Cc1c(-n2c(SCC(=O)NC(C)C)nc3ccccc3c2=O)c(=O)n(-c2ccccc2)n1C	none (no result: bCat KO growth, HCT116 PTEN-null)
CCCOC(=O)c1c(NC(=O)C2C3C=CC(C3)C2C(=O)O)sc2c1CCC(C)C2 (stereo not given)	none (no result: bCat KO growth, HCT116 PTEN-null)
Cc1ccc(NC2=C/C(=N/S(=O)(=O)c3cccs3)c3ccccc3C2=O)cc1	bCat KO growth 1.2, Lmaj promast 99, HCT116 PTEN-null 0.5
O=[N+]([O-])c1ccc(Cl)c(/C=N/N2CCN(Cc3ccccc3Cl)CC2)c1	none
Cc1ccc(NC(=O)C(Nc2ccccc2)c2ccccc2)cc1 (stereo not given)	Lmaj promast 88
COc1ccc(OC)c(Nc2nc(-c3sc(NC(=O)C(C)(C)C)nc3C)cs2)c1	Lmaj promast 93
CCC(c1nnnn1Cc1cccs1)N1CCN(C(=O)c2ccco2)CC1 (stereo not given)	none (no result: bCat KO growth, HCT116 PTEN-null)
CCOC(=O)CNC(=S)N(Cc1cccs1)C1CCCCC1	none
CCOC(=O)CNC(=O)CSc1nnc(Cn2cnc3ccccc32)n1C	none
CCOC(=O)N(C)c1ccc(C(O)(C(F)(F)F)C(F)(F)F)cc1	Lmaj promast 100.0
O=C(N/N=C1\CCCc2ccccc21)c1ccc([N+](=O)[O-])cc1	Lmaj promast 69
CCOc1ccc2[nH]cc(C(=O)NCCCN3CCOCC3)c(=O)c2c1	none (no result: bCat KO growth, HCT116 PTEN-null)
N/C(=N/OC(=O)c1cccc([N+](=O)[O-])c1)c1cccc([N+](=O)[O-])c1	none (no result: bCat KO growth, HCT116 PTEN-null)
